Measured values as given in ChEMBL document CHEMBL2016538, “Synthesis and evaluation of C-11, F-18 and I-125 small molecule radioligands for detecting oxytocin receptors” (Bioorg Med Chem, 2012).
Calls of active or inactive are those of the source. The rule behind the calls is not given here.

Assays:
Brain [1] = assay: Drug uptake in Sprague-Dawley rat brain at 295 uCi. iv after 5 mins by PET imaging; assay type: ADME, organism-based; conditions: in vivo
Outline: (§1)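 Female Sprague–Dawley rats got estradiol benzoate 10–12 μg sc in sesame oil daily for 3 days to up-regulate OTR. They were anesthetised with ketamine/xylazine 100/10 mg/kg ip, and 200–300 μCi radioligand was injected via tail vein catheter. MicroPET brain scans began at injection (90 min 18F, 45 min 11C) after a 7 min Co-57 transmission scan. Frames were summed and whole-brain time-activity curves plotted.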

Vasopressin V2 receptor = Vasopressin V2 receptor (Homo sapiens, UniProt P30518); assay: Displacement of [3H]-AVP from human vasopressin V2 receptor after […] by liquid scintillation counting
[2] = Octanol-water partition coefficient, log P of the compound at 5 to 10 uCi at pH 7.4 after 3 mins; assay type: physicochemical
Outline: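 About 5–10 μCi radioligand was shaken 3 min in 5 ml 0.1 M sodium phosphate pH 7.4 and 10 ml octanol. 2 ml octanol aliquots were re-partitioned against 2 ml fresh buffer by vortexing 7 min, then centrifuged at 20,000×g for 5 min. 0.5 ml of each layer was gamma-counted, and average counts gave logP7.4.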

Vasopressin V1a receptor [3] = biological target: Vasopressin V1a receptor (Microtus ochrogaster, UniProt Q9WTV9); assay: Displacement of [125I]-LVA from prairie vole vasopressin V1A receptor after 72 hrs
Outline: (§2)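 Prairie vole brain cryosections (20 μm, PFC through NAcc and VP) were thawed, dipped in 0.1% paraformaldehyde in PBS pH 7.4 and rinsed in 50 mM Tris pH 7.4. They were incubated 1 h with 50 pM 125I-LVA plus competitor at 0 or 10−10 to 10−5 M, then washed in Tris/2% MgCl2 pH 7.4. Film exposure was 72 h against 125I standards. Ki came from competition curves; sections from six animals.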

Vasopressin V1a receptor [4] = biological target: Vasopressin V1a receptor (Homo sapiens, UniProt P37288); assay: Displacement of [3H]-AVP from human V1A receptor after […] by liquid scintillation counting
Oxytocin receptor = biological target: T1, Oxytocin receptor (Homo sapiens, UniProt P30559); assay: Displacement of [3H]oxytocin from human oxytocin receptor after […] by liquid scintillation counting
T1 sequence (P30559 whole entry): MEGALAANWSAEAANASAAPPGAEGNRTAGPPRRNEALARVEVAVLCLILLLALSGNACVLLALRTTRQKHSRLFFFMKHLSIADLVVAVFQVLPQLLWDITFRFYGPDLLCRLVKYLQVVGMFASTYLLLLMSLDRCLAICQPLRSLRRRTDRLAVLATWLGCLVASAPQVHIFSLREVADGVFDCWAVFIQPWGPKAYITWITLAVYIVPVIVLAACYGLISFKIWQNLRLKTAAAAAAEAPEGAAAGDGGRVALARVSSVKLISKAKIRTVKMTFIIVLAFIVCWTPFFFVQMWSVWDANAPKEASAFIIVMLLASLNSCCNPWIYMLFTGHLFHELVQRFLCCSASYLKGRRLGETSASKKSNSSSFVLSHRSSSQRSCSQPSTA

[5] = Chemical stability of the compound in 10 % ethanol assessed as remaining radioactivity; assay type: physicochemical
Thyroid gland [6] = assay: Drug uptake in iv dosed Sprague-Dawley rat thyroid assessed as per organ after 120 mins; assay type: ADME, organism-based; conditions: in vivo, 2 h
Outline: (§3)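 Female Sprague–Dawley rats (180–200 g), fed ad libitum, were anesthetised with im ketamine/xylazine. Radioligand was given iv via tail vein in 0.1–0.2 ml 10% ethanol/saline. Animals were killed at 15, 30, 60 or 120 min and the thyroid was counted by gamma counter with dose standards. Counts were decay-corrected and given as percent injected dose per organ; n = 4, or 3 where noted.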

Thyroid gland [7] = assay: Drug uptake in iv dosed Sprague-Dawley rat thyroid assessed as per organ after 30 mins; assay type: ADME, organism-based; conditions: in vivo, 0.5 h; outline: as §3
Thyroid gland [8] = assay: Drug uptake in iv dosed Sprague-Dawley rat thyroid assessed as per organ after 60 mins; assay type: ADME, organism-based; conditions: in vivo, 1 h; outline: as §3
Thyroid gland [9] = assay: Drug uptake in iv dosed Sprague-Dawley rat thyroid assessed as per organ after 15 mins; assay type: ADME, organism-based; conditions: in vivo, 0.25 h; outline: as §3
Brain [10] = assay: Drug uptake in Sprague-Dawley rat brain at 277 uCi, iv after 45 mins by PET imaging; assay type: ADME, organism-based; conditions: in vivo, 0.75 h; outline: as §1
[11] = biological target: Vasopressin V1a receptor (Microtus ochrogaster) (UniProt Q9WTV9); assay: Binding affinity to prairie vole ventral pallidum vasopressin V1A receptor by autoradiography; conditions: tested as the 125I-labelled form; outline: as §2
Vasopressin V1b receptor = biological target: T2, Vasopressin V1b receptor (Homo sapiens, UniProt P47901); assay: Displacement of [3H]-AVP from human V1b receptor after […] by liquid scintillation counting
T2 sequence (P47901 whole entry): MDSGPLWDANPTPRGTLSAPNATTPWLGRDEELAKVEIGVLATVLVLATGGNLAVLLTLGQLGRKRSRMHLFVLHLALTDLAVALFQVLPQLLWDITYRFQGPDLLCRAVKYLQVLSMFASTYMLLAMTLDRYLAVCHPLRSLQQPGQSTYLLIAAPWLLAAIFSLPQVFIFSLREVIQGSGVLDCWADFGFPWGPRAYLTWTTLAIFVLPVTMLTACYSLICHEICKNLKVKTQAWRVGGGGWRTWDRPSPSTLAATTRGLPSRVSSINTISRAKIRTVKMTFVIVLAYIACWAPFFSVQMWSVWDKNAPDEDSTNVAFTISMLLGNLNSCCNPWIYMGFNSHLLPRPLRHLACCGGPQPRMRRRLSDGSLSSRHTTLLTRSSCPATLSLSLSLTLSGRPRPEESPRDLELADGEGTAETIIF

Chain of Vasopressin V2 receptor (P30518 whole entry): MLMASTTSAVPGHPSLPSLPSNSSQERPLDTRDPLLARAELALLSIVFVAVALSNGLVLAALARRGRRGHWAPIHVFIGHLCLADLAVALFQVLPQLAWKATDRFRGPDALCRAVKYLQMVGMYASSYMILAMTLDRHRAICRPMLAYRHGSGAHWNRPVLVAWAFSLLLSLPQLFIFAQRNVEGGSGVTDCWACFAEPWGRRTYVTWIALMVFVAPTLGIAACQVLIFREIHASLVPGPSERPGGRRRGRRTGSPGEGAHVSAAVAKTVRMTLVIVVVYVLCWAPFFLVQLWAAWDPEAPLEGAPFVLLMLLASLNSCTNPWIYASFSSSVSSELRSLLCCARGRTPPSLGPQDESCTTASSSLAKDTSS
Chain of Vasopressin V1a receptor (Microtus ochrogaster, UniProt Q9WTV9) (Q9WTV9 whole entry): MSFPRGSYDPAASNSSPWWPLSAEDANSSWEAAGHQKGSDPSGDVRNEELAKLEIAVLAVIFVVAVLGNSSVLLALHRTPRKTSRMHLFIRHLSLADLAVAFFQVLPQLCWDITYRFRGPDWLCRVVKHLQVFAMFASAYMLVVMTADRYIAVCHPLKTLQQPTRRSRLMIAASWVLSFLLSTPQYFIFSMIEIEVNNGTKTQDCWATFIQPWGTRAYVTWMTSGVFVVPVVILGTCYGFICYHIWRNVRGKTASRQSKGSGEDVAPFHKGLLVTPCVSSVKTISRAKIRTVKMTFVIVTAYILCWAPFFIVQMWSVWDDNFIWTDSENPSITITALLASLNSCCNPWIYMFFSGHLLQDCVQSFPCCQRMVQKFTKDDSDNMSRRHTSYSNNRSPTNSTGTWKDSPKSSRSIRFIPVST
Chain of Vasopressin V1a receptor (Homo sapiens, UniProt P37288) (P37288 whole entry): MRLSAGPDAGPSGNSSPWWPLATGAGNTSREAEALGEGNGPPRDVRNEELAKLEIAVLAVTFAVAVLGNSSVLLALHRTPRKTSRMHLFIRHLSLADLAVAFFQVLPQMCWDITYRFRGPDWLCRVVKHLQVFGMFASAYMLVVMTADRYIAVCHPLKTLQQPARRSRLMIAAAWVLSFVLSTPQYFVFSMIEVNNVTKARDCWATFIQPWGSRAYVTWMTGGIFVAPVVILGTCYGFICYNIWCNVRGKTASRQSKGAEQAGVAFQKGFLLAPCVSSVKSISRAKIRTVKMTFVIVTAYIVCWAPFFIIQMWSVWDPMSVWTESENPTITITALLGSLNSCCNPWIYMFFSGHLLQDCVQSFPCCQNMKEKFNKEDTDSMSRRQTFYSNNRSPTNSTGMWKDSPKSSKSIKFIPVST
Chain of Vasopressin V1a receptor (Microtus ochrogaster) (Q9WTV9 whole entry, looked up): as the sequence (Q9WTV9 whole entry) above

Question: With CS(=O)(=O)N1CCC(Oc2ccc(CC(=O)N3CCC(N4C(=O)CCc5ccccc54)CC3)c(OCC[18F])c2)CC1 as the compound, how does the Drug uptake (Brain [1]) read?
Answer: Active

Question: Which Ki (Vasopressin V2 receptor) does the source give for CS(=O)(=O)N1CCC(Oc2ccc(CC(=O)N3CCC(N4C(=O)CCc5ccccc54)CC3)c(OC/C=C/I)c2)CC1 here?
Answer: 1400 nM

Question: What about the logD at 0.05 h [2] of the same compound?
Answer: 2.36

Question: And the Ki (Vasopressin V1a receptor [3])?
Answer: 1.7 nM

Question: And the Ki (Vasopressin V1a receptor [4])?
Answer: 790 nM

Question: What about the Ki (Oxytocin receptor) of the same compound?
Answer: 10 nM

Question: For CS(=O)(=O)N1CCC(Oc2ccc(CC(=O)N3CCC(N4C(=O)CCc5ccccc54)CC3)c(O)c2)CC1, which Ki (Oxytocin receptor) is on record?
Answer: 78 nM

Question: With CS(=O)(=O)N1CCC(Oc2ccc(CC(=O)N3CCC(N4C(=O)CCc5ccccc54)CC3)c(OC/C=C\[125I])c2)CC1 as the compound, how does the Stability [5] read?
Answer: 15%

Question: And the Drug uptake (Thyroid gland [6])?
Answer: 0.67 %ID

Question: What about the Drug uptake (Thyroid gland [7]) of the same compound?
Answer: 0.2 %ID

Question: What about the Drug uptake (Thyroid gland [8]) of the same compound?
Answer: 0.32 %ID

Question: What about the Drug uptake (Thyroid gland [9]) of the same compound?
Answer: 0.05 %ID

Question: Which Drug uptake (Brain [10]) does the source give for CS(=O)(=O)N1CCC(Oc2ccc(CC(=O)N3CCC(N4C(=O)CCc5ccccc54)CC3)c(O[11CH3])c2)CC1 here?
Answer: Not Active

Question: With CS(=O)(=O)N1CCC(Oc2ccc(CC(=O)N3CCC(N4C(=O)CCc5ccccc54)CC3)c(OC/C=C/[125I])c2)CC1 as the compound, how does the Stability [5] read?
Answer: 15%

Question: What about the Drug uptake (Thyroid gland [6]) of the same compound?
Answer: 1.05 %ID

Question: And the Drug uptake (Thyroid gland [7])?
Answer: 0.53 %ID

Question: And the Drug uptake (Thyroid gland [8])?
Answer: 0.81 %ID

Question: And the Drug uptake (Thyroid gland [9])?
Answer: 0.19 %ID

Question: Which Ki (Vasopressin V2 receptor) does the source give for CS(=O)(=O)N1CCC(Oc2ccc(CC(=O)N3CCC(N4C(=O)CCc5ccccc54)CC3)c(OC/C=C\I)c2)CC1 here?
Answer: 580 nM

Question: And the Activity [11]?
Answer: Active

Question: What about the Ki (Vasopressin V1b receptor) of the same compound?
Answer: 9600 nM

Question: What about the logD at 0.05 h [2] of the same compound?
Answer: 2.18

Question: What about the Ki (Vasopressin V1a receptor [3]) of the same compound?
Answer: 16 nM

Question: What about the Ki (Vasopressin V1a receptor [4]) of the same compound?
Answer: 530 nM

Question: What about the Ki (Oxytocin receptor) of the same compound?
Answer: 5.7 nM

Question: With CS(=O)(=O)N1CCC(Oc2ccc(CC(=O)N3CCC(N4C(=O)CCc5ccccc54)CC3)c(OCCF)c2)CC1 as the compound, how does the Ki (Vasopressin V2 receptor) read?
Answer: 1800 nM

Question: And the logD at 0.05 h [2]?
Answer: 2.02

Question: What about the Ki (Vasopressin V1a receptor [3]) of the same compound?
Answer: 9.4 nM

Question: And the Ki (Vasopressin V1a receptor [4])?
Answer: 8700 nM

Question: And the Ki (Oxytocin receptor)?
Answer: 16 nM

Question: For COc1cc(OC2CCN(S(C)(=O)=O)CC2)ccc1CC(=O)N1CCC(N2C(=O)CCc3ccccc32)CC1, which Ki (Vasopressin V2 receptor) is on record?
Answer: 3700 nM

Question: What about the logD at 0.05 h [2] of the same compound?
Answer: 2.25

Question: And the Ki (Vasopressin V1a receptor [3])?
Answer: 78 nM

Question: What about the Ki (Vasopressin V1a receptor [4]) of the same compound?
Answer: 4800 nM

Question: And the Ki (Oxytocin receptor)?
Answer: 28 nM
